APOBEC3G inh: APOBEC3G (human) deaminase inhibition; Q9HC16; recombinant A3G, ssDNA deamination FAM/TAMRA fluorescence; inhibition, % at 20 µM; actives 0.28% (n = 330,000); AID 493012;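 active = inhibition of at least 40% at 20 µM, with no more than 30% in the related APOBEC3A deaminase screen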
Target sequence (Q9HC16 whole entry, looked up): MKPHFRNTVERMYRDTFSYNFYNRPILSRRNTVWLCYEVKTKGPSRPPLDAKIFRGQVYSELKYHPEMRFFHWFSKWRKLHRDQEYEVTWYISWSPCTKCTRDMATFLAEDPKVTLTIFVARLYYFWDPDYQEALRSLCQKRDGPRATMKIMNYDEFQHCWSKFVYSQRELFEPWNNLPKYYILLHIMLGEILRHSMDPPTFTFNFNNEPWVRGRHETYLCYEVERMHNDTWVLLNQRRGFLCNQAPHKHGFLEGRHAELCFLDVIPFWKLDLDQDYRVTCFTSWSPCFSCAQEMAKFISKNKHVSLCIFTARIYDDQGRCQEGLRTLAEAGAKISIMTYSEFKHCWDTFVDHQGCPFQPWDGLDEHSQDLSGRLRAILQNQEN
PfG6PD inh: PfG6PD (Plasmodium falciparum) enzyme inhibition | actives 0.78% (n = 350,000) | inhibition, % at 20 µM | PfGluPho enzyme, NADPH resazurin-diaphorase fluorescence;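 active = inhibition reaching at least a set limit at 20 µM in the primary screen, cut at about 59% in these data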
UBC9 SUMO inh: inhibitors of human SUMOylation (UBC9) | actives 0.36% (n = 290,000) | HTRF SUMOylation assay, SAE1/SAE2 + UBC9, in vitro | inhibition, % at 35 µM | AID 2006 | P63279; in the data active = inhibition above about 50%, passing the limit was not always enough
HKDC1 inh: inhibitors of human hexokinase HKDC1 | recombinant HKDC1, G6PDH/diaphorase resazurin coupled fluorescence | actives 0.16% (n = 340,000) | inhibition, % at 20 µM | Q2TB90;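 active = inhibition above about 35% when tested at 20 µM, limit read from the data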
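Material – in-house recombinant HK5 (HKDC1) enzyme · Quantity – HKDC1 at 5 µg/mL · Buffer or medium – pH 8.0 Tris buffer with 10 mM MgCl2 · Reagent – glucose with 1 mM ATP · Dosing – single 20 µM dose · Times – reaction time 90 min, room temperature, protected from light · Technique – resorufin fluorescence at 613 nm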
APOBEC3A inh: inhibitors of human APOBEC3A DNA deaminase; P31941; recombinant A3A, FAM/TAMRA ssDNA deamination fluorescence; inhibition, % at 20 µM; actives 0.41% (n = 330,000); AID 493011;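 active = at least 40% inhibition at 20 µM here, with at most 30% in a related deaminase screen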
Target sequence (P31941 whole entry, looked up): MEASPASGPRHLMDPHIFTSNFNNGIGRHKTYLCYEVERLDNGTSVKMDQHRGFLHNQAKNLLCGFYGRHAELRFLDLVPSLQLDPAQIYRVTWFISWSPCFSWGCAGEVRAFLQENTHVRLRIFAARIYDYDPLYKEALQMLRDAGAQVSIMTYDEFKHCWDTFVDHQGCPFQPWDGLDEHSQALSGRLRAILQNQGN
PfM18AAP inh-1: blocks P. falciparum M18 aspartyl aminopeptidase; recombinant PfM18AAP, H-Glu-NHMec fluorogenic cleavage; AID 1822; inhibition, % at 7.35 µM; actives 1.2% (n = 290,000);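 active = inhibition above the campaign mean inhibition over all tested compounds plus 3 SD, cut at about 28% in these data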
PfM18AAP inh-2: confirmation of Plasmodium falciparum M18 aspartyl aminopeptidase inhibitors; shares compounds with PfM18AAP inh-1; recombinant PfM18AAP, H-Glu-NHMec fluorogenic cleavage; inhibition, % at 7.35 µM; actives 28% (n = 2,400); AID 2170;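 active = mean inhibition over replicate wells above the hit cutoff set for the earlier primary screen, cut at about 29% in these data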
CTSL1 confirm: counter-screen for PFM18AAP inhibitors: confirmation of human cathepsin L inhibitors; shares compounds with PfM18AAP inh-1; purified cathepsin L1, Z-Leu-Arg-MCA fluorescence; inhibition, % at 5.96 µM; 2,400 tested, under 10 active;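 active = average inhibition across replicates above the hit cutoff set in the earlier primary screen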
Hits are given with their value; 0 = inactive; - = not tested or not shown. Rows were chosen to be rich in hits. Some 2.4% of all compounds tested hit in one or more screens of this group.

SMILES	APOBEC3G inh	PfG6PD inh	UBC9 SUMO inh	HKDC1 inh	APOBEC3A inh	PfM18AAP inh-1	PfM18AAP inh-2	CTSL1 confirm
COc1cc(NC(=O)Cc2cccc3ccccc23)c(C(=O)O)cc1OC	0	0	0	0	0	0	-	-
CCCCC(=O)Nc1nnc(S(=O)(=O)N2CCCc3ccccc32)s1	0	0	0	0	0	0	-	-
CCN(CC)c1ccc(/C=N/N(c2ccccc2)c2ccccc2)c(O)c1	0	0	0	0	0	0	-	-
CC(=Nc1ccc(C)cc1)c1sc2ccccc2c1O	0	0	0	0	0	0	-	-
CC(=O)C1=C(c2ccccc2)NC(=S)NC1c1ccc(O)c(O)c1 (stereo not given)	0	0	0	0	0	74	68	0
O=C(Nc1ccc(C(=O)O)cc1)/C(=C\c1ccco1)NC(=O)c1ccco1	0	0	0	0	0	32.3	0	0
Cc1[nH]c2ccccc2c1C(=O)NS(=O)(=O)Nc1ccccc1	0	0	0	0	0	0	-	-
CCOC(=O)c1c(NC(=O)CNCCO)sc(C)c1C	0	0	0	0	0	0	-	-
Cc1nn(-c2ccccc2)c2c1C(c1ccc([N+](=O)[O-])cc1)C(C#N)=C(N)O2 (stereo not given)	0	0	0	0	0	0	0	0
O=C1c2ccccc2C(=O)N1/N=C/c1ccc(O)c(O)c1O	-	98	72	0	-	66	40	0
COC(=O)C1=C(C(=O)c2ccccc2)C(c2ccc(O)c(OC)c2)n2nnnc2N1 (stereo not given)	0	0	0	0	0	0	-	-
Cc1ccc(N=C2NC(=O)CS2)cc1	0	0	0	0	0	0	-	-
CCCOc1ccccc1/C=C(\C#N)C(=O)Nc1cccc(C)n1	0	0	0	0	0	0	-	-
O=C(Nn1cnnc1)c1csc2ccccc12	0	0	0	0	0	72	73	0
CC1=CC(=O)c2c(O)ccc(O)c2C1=O	-	-	90	-	-	35	-	-
CC1(C)NC(=O)N(CC(O)COc2ccccc2-c2ccccc2)C1=O (stereo not given)	0	0	0	0	0	0	-	-
CCn1c(/C=C/c2c(C)n(CC)c3ccccc23)nc2ccccc2c1=O	0	0	0	0	0	0	-	-
COC(=O)C1[C@H]2C(=O)N(Cc3cccs3)C[C@]23C=C[C@H]1O3 (stereo not given in full)	0	0	0	0	0	0	-	-
O=C1/C(=C/c2cccnc2)SC(=S)N1Nc1ccccc1	0	0	0	0	0	36.8	0	0
CCOC(=O)Cc1c(Sc2ccccc2)c2ccccc2n1C	0	0	0	0	0	0	-	-
COc1cc2nc(CSc3ncn[nH]3)[nH]c(=O)c2cc1OC	0	0	0	0	0	63	66	0
Nc1cc2c(cc1O)CCCC2	0	0	0	0	0	33	58	0
Cc1nc2cc(NC(=O)C3COc4ccccc4O3)ccc2s1 (stereo not given)	0	0	0	0	0	0	-	-
O=C(O)CSc1nnc(NC(=O)c2ccc3c(c2)OCO3)s1	0	0	0	0	0	0	-	-
Oc1c(Br)cc2oc3c(c2c1CNCc1ccccc1)CCCC3	0	0	0	0	0	31	-	-
SMILES	APOBEC3G inh	PfG6PD inh	UBC9 SUMO inh	HKDC1 inh	APOBEC3A inh	PfM18AAP inh-1	PfM18AAP inh-2	CTSL1 confirm
CCCCn1c(SCC(=O)c2ccc(O)c(O)c2)nc2ccsc2c1=O	0	0	0	0	0	37	0	0
Oc1ccc(/C=N/N(c2ccccc2)c2ccccc2)c(O)c1O	0	-	0	-	0	48	0	0
CCOc1cc(C2C(C(=O)c3ccco3)=C(O)C(=O)N2CCc2ccccc2)ccc1O (stereo not given)	0	0	0	0	0	33	0	0
CN(C)C(=S)Nc1ccc2c(c1)OCO2	0	0	0	0	0	38	0	0
CCN(C(=O)COC(=O)c1ccco1)c1cccc2ccccc12	0	0	-	0	0	-	-	-
NCCc1ccc(O)c(O)c1	0	0	0	0	0	72.7	66.1	0
CN1/C(=C\C(=O)COC(=O)c2ccc(O)c(O)c2)C(C)(C)c2ccccc21	0	0	0	0	0	45.3	0	0
CCCc1ccc(/C=C2\C(=O)c3ccccc3C(O)=C2C(=O)OCC)cc1	0	-	0	-	0	0	-	-
Cc1cc(C)c(NC(=O)c2ccccc2CCc2ccccc2)c(C)c1	0	0	0	0	0	0	-	-
Nc1ncn(C(=O)c2ccco2)n1	0	0	0	0	0	45	51	0
Oc1ccc(C(=S)N2CCN(Cc3ccccc3)CC2)cc1	0	0	0	0	0	54	0	0
CN(C)c1ccc(C2Nc3cccc4cccc(c34)N2)cc1	0	0	0	0	0	37.4	0	0
O=C(Nc1nnc(Cc2ccc([N+](=O)[O-])cc2)s1)c1ccc2c(c1)OCO2	0	0	0	0	0	0	-	-
O=C(CSc1nc2ccccc2s1)Nn1cnnc1	0	0	0	0	0	69.2	57.0	0
CC1(C)CC(=O)C/C(=N\NC(=S)NCc2ccccc2)C1	0	0	0	0	0	43	38	0
C=CCn1c(SCC(=O)c2ccc(O)c(O)c2)nnc1-c1ccccc1OC	0	0	0	0	0	49	34	0
COc1cc2nc(CN(C)Cc3ccc(SC)cc3)[nH]c(=O)c2cc1OC	0	0	0	0	0	0	-	-
CC1=Nc2ccccc2N=C(NC(=O)/C=C/C(=O)O)C1c1ccccc1 (stereo not given)	0	0	0	0	0	0	-	-
CN(C)S(=O)(=O)c1cccc(C(=O)C2=C3SC=C(c4ccccc4)N3CC2)c1	0	0	0	0	0	34.3	0	0
CC(C)NC(=O)c1cc2n(n1)C(C(F)(F)F)CC(c1ccco1)N2 (stereo not given)	0	0	0	0	0	0	-	-
O=C(Nc1cccc(-c2cccc(Cl)c2)c1)C1CCN(Cc2ccon2)CC1	0	0	0	0	0	0	-	-
C=CCOc1ccc(/C=C/C(=O)OCC(=O)N(C)C2CCS(=O)(=O)C2)cc1 (stereo not given)	0	0	0	0	0	0	-	-
O=C1/C(=C\c2ccc(O)c(O)c2)C(c2ccccc2)=NN1c1ccccc1	-	0	0	0	-	49.0	35.8	0
Cc1cc(O)c(Oc2cc(C)cc(O)c2O)c(O)c1	0	0	0	0	0	49.6	36.2	0
